T cruzi growth-1 – T. cruzi intracellular proliferation inhibitors, primary screen, cell-based, beta-gal Tulahuen parasites, NIH3T3 host, luminescence | hit rate 5.9% among 77,000 | AID 624255, 2012 | T. cruzi beta-gal in NIH3T3, GalScreen luminescence, 90 h | inhibition, % at 8.34 µM;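 active = mean inhibition above about 93%, with at least 55% of replicates each passing it, limit read from the data, passing the limit was not always enough; inconclusive = only one of those two conditions holds; inactive = neither condition holds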
IDH1 mut inh – inhibitors of IDH1 R132H reductase, primary screen, biochemical, plate reader, single point; Isocitrate dehydrogenase [NADP] cytoplasmic (Homo sapiens), O75874; diaphorase/resazurin fluorescence, 60 min; inhibition, % at 10 µM; hit rate 0.18% among 70,000; AID 624101, 2012; in the data active = inhibition above about 34%; inconclusive = no clear call, values can overlap the other calls; inactive = below about 11%
Target sequence (O75874 whole entry R132H): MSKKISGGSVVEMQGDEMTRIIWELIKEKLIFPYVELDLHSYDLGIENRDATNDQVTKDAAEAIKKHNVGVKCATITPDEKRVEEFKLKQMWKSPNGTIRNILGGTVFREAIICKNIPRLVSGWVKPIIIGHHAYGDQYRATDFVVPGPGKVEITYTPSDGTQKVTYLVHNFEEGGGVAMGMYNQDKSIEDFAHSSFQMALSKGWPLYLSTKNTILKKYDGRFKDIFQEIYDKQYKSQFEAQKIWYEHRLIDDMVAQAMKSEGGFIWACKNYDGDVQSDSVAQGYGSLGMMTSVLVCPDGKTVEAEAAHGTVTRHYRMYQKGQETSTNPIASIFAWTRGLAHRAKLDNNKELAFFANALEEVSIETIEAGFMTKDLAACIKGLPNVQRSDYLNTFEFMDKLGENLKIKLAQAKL
KDM4C inh – inhibitors of GASC-1 (KDM4C) histone demethylase, primary screen, biochemical, single concentration HTS | hit rate 0.15% among 96,000 | GST-KDM4C 2-372, H3K9me3 peptide, LANCE TR-FRET | Lysine-specific demethylase 4C (Homo sapiens), Q9H3R0 | inhibition, % at 12.5 µM;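 active = mean replicate inhibition above about 25%, with at least 55% of replicates also reaching it, limit read from the data, passing the limit was not always enough; inconclusive = only one of those two conditions met; inactive = neither condition met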
Target sequence (Q9H3R0 2-372 limits assumed): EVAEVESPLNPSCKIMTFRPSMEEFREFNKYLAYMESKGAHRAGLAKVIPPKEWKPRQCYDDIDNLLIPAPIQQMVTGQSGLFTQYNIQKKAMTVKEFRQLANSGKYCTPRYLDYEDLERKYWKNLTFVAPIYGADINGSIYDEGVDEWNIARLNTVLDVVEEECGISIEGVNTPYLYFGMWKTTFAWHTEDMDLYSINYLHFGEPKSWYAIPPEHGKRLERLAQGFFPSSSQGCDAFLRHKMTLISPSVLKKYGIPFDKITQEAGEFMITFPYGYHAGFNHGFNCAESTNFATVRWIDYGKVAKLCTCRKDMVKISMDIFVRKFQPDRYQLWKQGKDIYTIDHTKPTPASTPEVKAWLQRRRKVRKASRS
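Test system: N-terminal GST-fused human GASC-1 (KDM4C) fragment, residues 2-372; quantity: GASC-1 enzyme at 10 nM final in reaction; dosing: single dose; schedule: 30 min demethylation and 1 h detection at room temperature; signal: LANCE TR-FRET, excitation 340 nm, emissions 618 and 671 nm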
Pf Dd2 growth – P. falciparum Dd2 growth inhibitors, primary screen, SYBR Green fluorescence, single dose replicates | 72 h; hits give low values | activity change, % at 10 µM | hit rate 2.3% among 94,000 | AID 1159554, 2015; in the data active = activity change below about -80%; inconclusive = no clear call, values can overlap the other calls
T cruzi growth-2 – T. cruzi intracellular proliferation inhibitors, confirmation, cell-based, NIH3T3 host, beta-gal parasite, luminescence, cherry-pick | shares compounds with T cruzi growth-1 | T. cruzi beta-gal in NIH3T3, GalScreen luminescence, 90 h | inhibition, % at 8.35 µM | hit rate 72% among 5,600 | AID 651739, 2012;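 active = mean replicate inhibition above about 95% and at least 55% of replicates individually reaching it, limit read from the data; inconclusive = only one of the two criteria is met; inactive = neither criterion is met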
T cruzi growth-3 – inhibitors of intracellular T. cruzi replication, confirmation, NIH3T3 host cells, beta-gal parasites, cherry-pick, set 2; inhibition, % at 2.09 µM; hit rate 21% among 5,600; shares compounds with T cruzi growth-1; AID 651740, 2012; T. cruzi beta-gal in NIH3T3, GalScreen luminescence, 90 h;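 active = mean inhibition above about 95%, with at least 55% of replicates also reaching it, limit read from the data; inconclusive = meets just one of the two conditions; inactive = meets neither condition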
NIH3T3 tox – cytotoxicity in mouse NIH/3T3 fibroblasts, confirmation, cytotoxicity control for T. cruzi proliferation inhibitor project, cell-based, cherry-pick, single point; NIH/3T3 viability, CellTiter-Glo ATP luminescence, 90 h; hit rate 14% among 5,600; AID 651742, 2012; shares compounds with T cruzi growth-1; cytotoxicity (signal decrease), % at 8.35 µM;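 active = mean signal decrease across replicates above about 35% based on untreated-well scatter, with enough replicates individually passing, limit read from the data; inconclusive = no rule stated though some were filed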
3T3 cytotox 2 – NIH/3T3 fibroblast cytotoxicity, confirmation, cytotoxicity control, cell-based, cherry-pick, single point, set 2 | hit rate 56% among 5,600 | NIH/3T3 viability, CellTiter-Glo ATP luminescence, 90 h | inhibition, % at 24.9 µM | AID 651744, 2012 | shares compounds with T cruzi growth-1;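 active = mean loss of cell viability signal at or above a set limit, and enough replicates individually reaching it; inconclusive = meets only the mean limit or only the replicate share; inactive = meets neither condition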
Each line names hits and unclear results; the compound was inactive in the other large screens (follow-up assays come after a bar, where shown). In the library only some 5.9% were active in any assay of this set; here they are far more common.

C[C@H]1CN([C@@H](C)CO)S(=O)(=O)c2ccc(C#CCN(C)C)cc2O[C@@H]1CN(C)C(=O)C1CC1	T cruzi growth-1 111 | T cruzi growth-2 109 | T cruzi growth-3 99 | NIH3T3 tox inactive | 3T3 cytotox 2 inactive
C[C@H]1CN([C@@H](C)CO)C(=O)c2cc(NS(=O)(=O)c3cn(C)cn3)ccc2O[C@@H]1CN(C)Cc1ccc(C(=O)Nc2ccccc2N)cc1	T cruzi growth-1 inconclusive | T cruzi growth-2 inactive | T cruzi growth-3 inactive | NIH3T3 tox inactive | 3T3 cytotox 2 inactive
COc1cccc2cc(C(=O)C3C(=O)C(=O)N(c4cc(C)on4)C3c3ccccc3)oc12 (stereo not given)	none (no result: T cruzi growth-1, KDM4C inh, Pf Dd2 growth)
Cc1noc(C)c1S(=O)(=O)N(C)C[C@H]1OCCCC[C@@H](C)Oc2ccc(NC(=O)C3CCCCC3)cc2C(=O)N([C@@H](C)CO)C[C@@H]1C	Pf Dd2 growth -82 (no result: IDH1 mut inh)
Cc1cc(C)cc(OCC(=O)Nc2cc(-c3nc4cc(Cl)ccc4o3)ccc2C)c1	none (no result: T cruzi growth-1, KDM4C inh, Pf Dd2 growth)
CC(C)CC#Cc1ccc2c(c1)O[C@@H](CN(C)C(=O)Nc1ccccc1F)[C@H](C)CN([C@@H](C)CO)S2(=O)=O	T cruzi growth-1 108.3 | T cruzi growth-2 107.6 | T cruzi growth-3 inactive | NIH3T3 tox inactive | 3T3 cytotox 2 100.6
COc1ccc(C#Cc2ccc3c(c2)[C@@H]2[C@@H](CCN2C(=O)c2ccccc2F)[C@H](CO)N3C)cc1	T cruzi growth-1 inconclusive (no result: IDH1 mut inh) | T cruzi growth-2 110.6 | T cruzi growth-3 inconclusive | NIH3T3 tox inactive | 3T3 cytotox 2 54.2
C[C@H]1CN([C@@H](C)CO)S(=O)(=O)c2ccc(-c3ccc(F)cc3)cc2O[C@H]1CN(C)C(=O)C1CCCCC1	T cruzi growth-1 112 | T cruzi growth-2 96 | T cruzi growth-3 inactive | NIH3T3 tox inactive | 3T3 cytotox 2 101
O=C(Nc1cccc(F)c1)N1CCCCN2[C@H](C1)[C@@H](c1ccc(-c3ccccc3F)cc1)[C@@H]2CO	T cruzi growth-1 100.7 (no result: IDH1 mut inh) | T cruzi growth-2 inconclusive | T cruzi growth-3 inconclusive | NIH3T3 tox 95.9 | 3T3 cytotox 2 102.4
COc1cc(NC(=O)Cn2nc(C(F)(F)F)c(Cl)c2C)cc([N+](=O)[O-])c1	none (no result: T cruzi growth-1, KDM4C inh, Pf Dd2 growth)
C[C@H](CO)N1C[C@H](C)[C@@H](CN(C)C)Oc2cc(C#CCC3CCCC3)ccc2S1(=O)=O	T cruzi growth-1 inconclusive | T cruzi growth-2 107 | T cruzi growth-3 inactive | NIH3T3 tox inactive | 3T3 cytotox 2 103
CO[C@H]1CN(C)C(=O)c2ccc(NC(=O)c3nc4ccccc4s3)cc2OC[C@@H](C)N(Cc2cccnc2)C[C@H]1C	T cruzi growth-1 inconclusive (no result: IDH1 mut inh) | T cruzi growth-2 104.9 | T cruzi growth-3 inactive | NIH3T3 tox inactive | 3T3 cytotox 2 59.0
CCOc1ccccc1NC(=O)c1ccsc1NC(=O)c1cc2ccccc2oc1=O	none (no result: T cruzi growth-1, KDM4C inh, Pf Dd2 growth)
C[C@H]1CCCCO[C@H](CN(C)Cc2ccc(C(F)(F)F)cc2)[C@@H](C)CN([C@@H](C)CO)C(=O)c2cc(NC(=O)Nc3ccccc3)ccc2O1	none
CCCNC(=O)N(C)C[C@@H]1Oc2cc(C#CCC(C)C)ccc2S(=O)(=O)N([C@H](C)CO)C[C@@H]1C	none
C[C@H](CO)N1C[C@H](C)[C@H](CN(C)Cc2cncnc2)Oc2cc(-c3ccncc3)ccc2S1(=O)=O	T cruzi growth-1 inconclusive | T cruzi growth-2 inactive | T cruzi growth-3 inactive | NIH3T3 tox 46.0 | 3T3 cytotox 2 48.8
O=C(CSc1nnnn1-c1ccccc1)Nc1ccc(Cl)c(C(=O)O)c1	none (no result: T cruzi growth-1, KDM4C inh, Pf Dd2 growth)
CC(=O)N1[C@@H]2c3ccc(/C=C/c4ccccc4)c(=O)n3C[C@H]1[C@H](CO)[C@H]2C(=O)N(C)C	T cruzi growth-1 active (no result: IDH1 mut inh, Pf Dd2 growth) | T cruzi growth-2 inactive | T cruzi growth-3 inactive | NIH3T3 tox inactive | 3T3 cytotox 2 inactive
C[C@H](CO)N1C[C@H](C)[C@@H](CN(C)Cc2ccc(C(=O)Nc3ccccc3N)cc2)Oc2c(NC(=O)c3cnccn3)cccc2C1=O	T cruzi growth-1 106.4, Pf Dd2 growth -92.3 (no result: IDH1 mut inh) | T cruzi growth-2 103.7 | T cruzi growth-3 103.5 | NIH3T3 tox inactive | 3T3 cytotox 2 51.9
C[C@@H]1CN([C@@H](C)CO)S(=O)(=O)c2ccc(-c3ccncc3)cc2O[C@@H]1CN(C)Cc1cncnc1	none
C[C@H]1CCCCO[C@H](CN(C)Cc2ccc(C(F)(F)F)cc2)[C@@H](C)CN([C@@H](C)CO)C(=O)c2cc(NC(=O)c3ccccc3)ccc2O1	none
COC(=O)[C@@H]1[C@@H](CO)[C@@H]2Cn3c(ccc(-c4ccccc4OC)c3=O)[C@@H]2N1CC1CCCC1	T cruzi growth-1 active (no result: IDH1 mut inh, Pf Dd2 growth) | T cruzi growth-2 inactive | T cruzi growth-3 inactive | NIH3T3 tox inactive | 3T3 cytotox 2 33
C[C@@H]1CN([C@@H](C)CO)C(=O)c2c(c3ccccc3n2C)-c2ccccc2CO[C@H]1CN(C)C(=O)Nc1ccccc1C(F)(F)F	Pf Dd2 growth -90 (no result: T cruzi growth-1, IDH1 mut inh)
O=C(Nc1ccccc1)N1CCCCN2[C@H](C1)[C@@H](c1ccc(-c3ccccc3F)cc1)[C@@H]2CO	none (no result: IDH1 mut inh)
COc1ccc(CCN2C(=O)C(C)SC2c2cccnc2)cc1 (stereo not given)	none (no result: T cruzi growth-1, KDM4C inh, Pf Dd2 growth)
C[C@H]1CN([C@@H](C)CO)C(=O)c2cccc(NC(=O)Nc3ccc(C(F)(F)F)cc3)c2O[C@@H]1CN(C)S(=O)(=O)c1ccc(F)cc1	none (no result: IDH1 mut inh)
Cc1cc(C(=O)Nc2cccc3c2O[C@H](CN(C)Cc2ccc(C(F)(F)F)cc2)[C@H](C)CN([C@H](C)CO)C3=O)n(C)n1	none (no result: IDH1 mut inh)
Cc1ccc(-c2ccc3c(c2)O[C@@H](CN(C)Cc2cncnc2)[C@H](C)CN([C@H](C)CO)S3(=O)=O)cc1	none (no result: T cruzi growth-1)
C[C@@H]1CN([C@@H](C)CO)C(=O)Cc2cc(NC(=O)Nc3cccc4ccccc34)ccc2O[C@H]1CN(C)Cc1ccc(-c2ccccc2)cc1	T cruzi growth-1 107 | T cruzi growth-2 102 | T cruzi growth-3 106 | NIH3T3 tox inactive | 3T3 cytotox 2 inactive
O=C(C1CC1)N1CC[C@H]2[C@H](CO)Nc3ccc(-c4cccc(F)c4)cc3[C@H]21	T cruzi growth-1 116.5 (no result: IDH1 mut inh) | T cruzi growth-2 98.9 | T cruzi growth-3 inactive | NIH3T3 tox inactive | 3T3 cytotox 2 inactive
OC[C@@H]1Nc2ccc(C#Cc3ccccc3)cc2[C@H]2[C@@H]1CCN2Cc1nccs1	T cruzi growth-1 inconclusive (no result: IDH1 mut inh) | T cruzi growth-2 99 | T cruzi growth-3 107 | NIH3T3 tox inactive | 3T3 cytotox 2 99
